This note sets out measurements from ChEMBL document CHEMBL2390924, “Further studies on bis-charged tetraazacyclophanes as potent inhibitors of small conductance Ca(2+)-activated K+ channels” (Eur J Med Chem, 2013).

Assay [1] has as its target Small conductance calcium-activated potassium channel protein 3 (Rattus norvegicus) (UniProt P70605). Description: Inhibition of KCa2.3 in Sprague-Dawley rat superior cervical ganglion neurons assessed as inhibition of afterhyperpolarization by electrophysiological assay relative to UCL1848. Summed up: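 AHP recorded from rat sympathetic ganglion neurons. The equi-effective molar ratio is the test-compound concentration giving 50% AHP inhibition divided by the UCL 1848 concentration giving 50% inhibition, both measured in the same experiment. Each compound was tested on 3–5 neurons.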

In assay [2] the target is Small conductance calcium-activated potassium channel protein 3 (Rattus norvegicus, UniProt P70605). Put plainly: Inhibition of KCa2.3 in Sprague-Dawley rat superior cervical ganglion neurons assessed as inhibition of afterhyperpolarization by electrophysiological assay. Summed up: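 Afterhyperpolarization (AHP) recorded from rat sympathetic ganglion neurons. The reported value is the concentration giving a 50% reduction in AHP amplitude.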
Chain of Small conductance calcium-activated potassium channel protein 3 (P70605 whole entry): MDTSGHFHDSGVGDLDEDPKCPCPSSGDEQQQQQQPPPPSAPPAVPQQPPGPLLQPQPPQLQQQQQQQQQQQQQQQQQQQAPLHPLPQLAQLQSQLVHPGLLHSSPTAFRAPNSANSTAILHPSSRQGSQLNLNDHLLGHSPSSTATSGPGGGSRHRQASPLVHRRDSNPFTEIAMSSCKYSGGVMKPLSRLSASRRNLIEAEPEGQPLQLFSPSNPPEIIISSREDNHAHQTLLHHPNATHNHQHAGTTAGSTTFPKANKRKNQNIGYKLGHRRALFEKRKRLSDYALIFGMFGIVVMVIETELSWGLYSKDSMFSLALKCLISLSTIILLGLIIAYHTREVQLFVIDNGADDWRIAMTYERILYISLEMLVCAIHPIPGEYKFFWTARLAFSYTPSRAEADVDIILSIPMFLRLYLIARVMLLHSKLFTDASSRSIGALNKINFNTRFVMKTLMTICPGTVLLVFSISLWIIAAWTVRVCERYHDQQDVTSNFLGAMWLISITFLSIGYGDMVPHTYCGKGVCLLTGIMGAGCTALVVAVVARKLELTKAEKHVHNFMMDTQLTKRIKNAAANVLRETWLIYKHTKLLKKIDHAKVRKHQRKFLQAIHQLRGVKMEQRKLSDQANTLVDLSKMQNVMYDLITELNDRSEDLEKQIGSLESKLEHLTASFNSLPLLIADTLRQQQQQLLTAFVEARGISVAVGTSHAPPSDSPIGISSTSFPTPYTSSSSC

Chain of Small conductance calcium-activated potassium channel protein 3 (Rattus norvegicus) (P70605 whole entry): as above

Turning to `Cc1ccc2c(c1)c1cc[n+]2CCCCC[n+]2ccc(c3cc(C)ccc32)NCCCCCN1`, the EMR in assay [1] is 2. Further, in assay [2], the IC50 turned out to be 3.8 nM.

Turning to `CC1CC[n+]2ccc(c3ccccc32)NCCCCCNc2cc[n+](c3ccccc23)CC1`, the EMR in assay [1] stood at 1.7. In addition, the IC50 in assay [2] was determined as 3.8 nM.

As to `C1=C\C[n+]2ccc(c3ccccc32)NCCCCCNc2cc[n+](c3ccccc23)C/1`, the EMR in assay [1] was determined as 19. Also, the IC50 in assay [2] came out at 42 nM.

For `COc1ccc2c3cc[n+](c2c1)Cc1cccc(c1)C[n+]1ccc(c2ccc(OC)cc21)NCc1ccc(cc1)CN3`, the EMR in assay [1] was found to be 4.1. Besides, the 50% inhibitory concentration (IC50) in assay [2] was 9.8 nM.

As to `c1ccc2c(c1)c1cc[n+]2CCOCC[n+]2ccc(c3ccccc32)NCCSCCN1`, the EMR in assay [1] is 17. Further, the IC50 in assay [2] is 58 nM.

On to `c1ccc2c(c1)c1cc[n+]2Cc2ccc(cc2)C[n+]2ccc(c3ccccc32)NCCCCCN1`, for which the EMR in assay [1] came out at 1.8. Further, the half-maximal inhibitory concentration (IC50) in assay [2] was 4.4 nM.

As to `Clc1ccc2c(c1)c1cc[n+]2CCCCC[n+]2ccc(c3cc(Cl)ccc32)NCCCCCN1`, the EMR in assay [1] was 1.1. Further, the IC50 in assay [2] stood at 3 nM.

In the case of `c1ccc(CN2CCCCCN(Cc3ccccc3)c3cc[n+](c4ccccc34)CCCCC[n+]3ccc2c2ccccc23)cc1`, the EMR in assay [1] stood at 25. Further, in assay [2], the IC50 worked out at 123 nM.

Regarding `C1=C\CNc2cc[n+](c3ccccc23)CCCCC[n+]2ccc(c3ccccc32)NC/1`, the EMR in assay [1] amounted to 6.1. Moreover, the IC50 in assay [2] is 13 nM.

As for `CC1CCNc2cc[n+](c3ccccc23)CCC(C)CC[n+]2ccc(c3ccccc32)NCC1` (stereo not given), the EMR in assay [1] was found to be 2.3. Moreover, the IC50 in assay [2] was 5.2 nM.

`c1ccc2c(c1)c1cc[n+]2CCC2(CC[n+]3ccc(c4ccccc43)NCCC3(CCN1)OCCO3)OCCO2`: the EMR in assay [1] worked out at 83. For the same compound, the IC50 in assay [2] is 300 nM.

In the case of `Oc1c2cc(I)cc1CNc1cc[n+](c3ccccc13)CCCCC[n+]1ccc(c3ccccc31)NC2`, the EMR in assay [1] turned out to be 136. In addition, the IC50 in assay [2] was 348 nM.

On to `Cc1ccc2c(c1)c1cc[n+]2Cc2cccc(c2)C[n+]2ccc(c3cc(C)ccc32)NCc2ccc(cc2)CN1`, for which the EMR in assay [1] was 7.6. Moreover, the IC50 in assay [2] was found to be 19 nM.

Consider `COc1ccc2c(c1)c1cc[n+]2CCCCC[n+]2ccc(c3cc(OC)ccc32)NCCCCCN1`, for which, in assay [1], the EMR came to 3.1. Moreover, the IC50 in assay [2] stood at 6.8 nM.

Turning to `c1ccc2c(c1)c1cc[n+]2CCCCC[n+]2ccc(c3ccccc32)SCCCCCS1`, the EMR in assay [1] came out at 25. Moreover, the IC50 in assay [2] was found to be 124 nM.

As for `c1ccc2c(c1)c1cc[n+]2CCCCC[n+]2ccc(c3ccccc32)NCCOCCN1`, the EMR in assay [1] was determined as 5. Besides, in assay [2], the IC50 turned out to be 17 nM.

Consider `Clc1cc(Cl)c2c3cc[n+](c2c1)Cc1cccc(c1)C[n+]1ccc(c2c(Cl)cc(Cl)cc21)NCc1ccc(cc1)CN3`, for which the EMR in assay [1] was 10. For the same compound, the IC50 in assay [2] was 24 nM.

As to `FC(F)(F)Oc1ccc2c(c1)c1cc[n+]2Cc2cccc(c2)C[n+]2ccc(c3cc(OC(F)(F)F)ccc32)NCc2ccc(cc2)CN1`, the EMR in assay [1] amounted to 5.9. Further, the IC50 in assay [2] worked out at 15 nM.

As to `Fc1ccc2c(c1)c1cc[n+]2Cc2cccc(c2)C[n+]2ccc(c3cc(F)ccc32)NCc2ccc(cc2)CN1`, the EMR in assay [1] was 6.9. Further, the IC50 in assay [2] is 17 nM.

As for `c1ccc2c(c1)c1cc[n+]2CCSCC[n+]2ccc(c3ccccc32)NCCCCCN1`, the EMR in assay [1] is 1.2. Besides, the IC50 in assay [2] stood at 4.1 nM.

As for `O=C1CCNc2cc[n+](c3ccccc23)CCCCC[n+]2ccc(c3ccccc32)NCC1`, the EMR in assay [1] came to 3.6. Besides, the IC50 in assay [2] stood at 12 nM.

Take `c1ccc2c(c1)c1cc[n+]2CCCCC[n+]2ccc(c3ccccc32)NCCC2(CCN1)OCCO2`: the EMR in assay [1] is 60. Also, the IC50 in assay [2] stood at 214 nM.

Regarding `FC(F)(F)c1ccc2c3cc[n+](c2c1)Cc1cccc(c1)C[n+]1ccc(c2ccc(C(F)(F)F)cc21)NCc1ccc(cc1)CN3`, in assay [1], the EMR came out at 31. Moreover, the IC50 in assay [2] came out at 76 nM.

Consider `c1ccc2c(c1)c1cc[n+]2CCOCC[n+]2ccc(c3ccccc32)NCCOCCN1`, for which the EMR in assay [1] was determined as 5.1. Moreover, in assay [2], the IC50 amounted to 17 nM.

Regarding `c1cc2cc(c1)CNc1cc[n+](c3ccccc13)CCCCC[n+]1ccc(c3ccccc31)NC2` [listing 1 of 2 here], the EMR in assay [1] came to 12.

As for `Nc1ccc2c(c1)c1cc[n+]2CCCCC[n+]2ccc(c3cc(N)ccc32)NCCCCCN1`, the EMR in assay [1] worked out at 1.04. In addition, in assay [2], the IC50 was determined as 2.3 nM.

`C1#CCNc2cc[n+](c3ccccc23)CCCCC[n+]2ccc(c3ccccc32)NC1`: the EMR in assay [1] stood at 5.6. Further, the IC50 in assay [2] was found to be 14 nM.

`CC1CCNc2cc[n+](c3ccccc23)CCCCC[n+]2ccc(c3ccccc32)NCC1`: the EMR in assay [1] turned out to be 2.6. For the same compound, the IC50 in assay [2] is 5.9 nM.

For `O=[N+]([O-])c1ccc2c(c1)c1cc[n+]2Cc2cccc(c2)C[n+]2ccc(c3cc([N+](=O)[O-])ccc32)NCc2ccc(cc2)CN1`, the EMR in assay [1] was 2.6. The IC50 in assay [2] was determined as 5.1 nM.

In the case of `c1ccc2c(c1)c1cc[n+]2CCCCC[n+]2ccc(c3ccccc32)NCCSCCN1`, the EMR in assay [1] was 5.3. Further, the IC50 in assay [2] stood at 18 nM.

Consider `FC(F)(F)c1ccc2c3cc[n+](c2c1)CCCCC[n+]1ccc(c2ccc(C(F)(F)F)cc21)NCCCCCN3`, for which the EMR in assay [1] was found to be 1.6. Besides, the IC50 in assay [2] came to 8.1 nM.

`COc1ccc2c(c1)c1cc[n+]2Cc2cccc(c2)C[n+]2ccc(c3cc(OC)ccc32)NCc2ccc(cc2)CN1`: the EMR in assay [1] was found to be 7.4. Besides, the IC50 in assay [2] was found to be 15 nM.

For the compound `O=[N+]([O-])c1ccc2c(c1)c1cc[n+]2CCCCC[n+]2ccc(c3cc([N+](=O)[O-])ccc32)NCCCCCN1`, the EMR in assay [1] amounted to 2.1. Moreover, in assay [2], the IC50 is 4.1 nM.

With `OC1CCNc2cc[n+](c3ccccc23)CCCCC[n+]2ccc(c3ccccc32)NCC1`, the EMR in assay [1] is 0.91. Besides, in assay [2], the IC50 was 3.2 nM.

For the compound `COc1ccc2c3cc[n+](c2c1)CCCCC[n+]1ccc(c2ccc(OC)cc21)NCCCCCN3`, in assay [1], the EMR came out at 1.1. For the same compound, the IC50 in assay [2] came out at 3 nM.

In the case of `c1ccc2c(c1)c1cc[n+]2CCSCC[n+]2ccc(c3ccccc32)NCCSCCN1`, in assay [1], the EMR stood at 12. Moreover, the half-inhibitory concentration (IC50) in assay [2] stood at 42 nM.

As to `COc1c2cccc1CNc1cc[n+](c3ccccc13)CCCCC[n+]1ccc(c3ccccc31)NC2`, the EMR in assay [1] was 38. Further, the IC50 in assay [2] turned out to be 97 nM.

`c1ccc2c(c1)c1cc[n+]2CCSCC[n+]2ccc(c3ccccc32)NCCOCCN1`: the EMR in assay [1] came out at 11. For the same compound, the IC50 in assay [2] is 37 nM.

Regarding `c1ccc2c(c1)c1cc[n+]2CCCCC[n+]2ccc(c3ccccc32)NCC2CCC(CC2)CN1`, the EMR in assay [1] amounted to 54. For the same compound, the IC50 in assay [2] turned out to be 114 nM.

Take `Clc1ccc2c3cc[n+](c2c1)Cc1cccc(c1)C[n+]1ccc(c2ccc(Cl)cc21)NCc1ccc(cc1)CN3`: the EMR in assay [1] is 7.3. The IC50 in assay [2] is 19 nM.

For `FC1(F)CNc2cc[n+](c3ccccc23)CCCCC[n+]2ccc(c3ccccc32)NCC(F)(F)C1(F)F`, the EMR in assay [1] was 13.5. For the same compound, the IC50 in assay [2] came out at 33 nM.

Take `c1cc2cc(c1)C[n+]1ccc(c3ccccc31)NCc1ccc(cc1)CNc1cc[n+](c3ccccc13)C2`: in assay [1], the EMR was found to be 1.44. Besides, in assay [2], the IC50 was 4.1 nM.

With `c1ccc2c(c1)c1cc[n+]2CCCCC[n+]2ccc(c3ccccc32)NCCCCCN1`, the IC50 in assay [2] came out at 2.7 nM.

For `c1cc2cc(c1)CNc1cc[n+](c3ccccc13)CCCCC[n+]1ccc(c3ccccc31)NC2` [listing 2 of 2 here], the 50% inhibitory concentration (IC50) in assay [2] was 33 nM.

The term IC50 denotes the midpoint of a concentration-inhibition curve.
